Marks after values point to notes of the source that are not given here.
Assays:
[1] = Plasma pharmacokinetics of TSU-68 in phase I patients; format: in vivo, human; details: for half-life / Tmax / AUC / AUC(0-t) / Cmax: human, plasma, oral; for AUC(0-t): 500 mg/m2, AUC0–t; for Cmax: 500 mg/m2, C max
[2] = Urinary excretion of TSU-68; format: in vivo, human; details: all dose levels
Method in brief: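 Urine was collected in 0–12 h (b.i.d.) or 0–6/0–12 h (t.i.d.) intervals after selected doses, plus pre-dose and up to 24 h after the final sampled dose. Drug was measured by validated HPLC-UV (LLOQ 0.1 μg/ml), and excretion was expressed as % of dose.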

urinary VEGF = experiment: Angiogenesis-related factor: urinary VEGF; format: in vivo, human
Method in brief: (§1)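 Plasma and urine were collected from patients before treatment and after day 8 and day 28 of oral test compound dosing, and analysed at a central commercial laboratory. ELISA kits were used for human VEGF (plasma and urine), ELAM-1, VCAM-1 and soluble t-PA. Soluble PAI-1 was measured by latex photometric immunoassay. Values are reported as median (range) per time point.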

t-PA = experiment: Angiogenesis-related factor: t-PA; format: in vivo, human
Method in brief: as §1

PAI-1 = experiment: Angiogenesis-related factor: PAI-1; format: in vivo, human
Method in brief: as §1

VCAM-1 = experiment: Angiogenesis-related factor: VCAM-1; format: in vivo, human
Method in brief: as §1

[3] = system: liver cytochrome P450, CYP1A1/2; details: non-clinical studies; cited from earlier work
[4] = system: patients with advanced solid tumors; details: b.i.d., between-meal conditions; cited from earlier work
[5] = b.i.d. after meal, 1st dose, 500 mg/m^2, n=3, mean ± SD
[6] = b.i.d. after meal, 56th dose, 500 mg/m^2, n=3, mean ± SD

**Q.** For `Cc1[nH]c(/C=C2\C(=O)Nc3ccccc32)c(C)c1CCC(=O)O` [TSU-68, (Z)-5-[(1,2-dihydro-2-oxo-3H-indol-3-ylidene)methyl]-2,4-dimethyl-1H-pyrrole-3-propanoic acid], which half-life ([1]; 400 mg/m2, T 1/2, t.i.d. after meal, 1st dose, 400 mg/m^2, N = 1) is on record?
**A.** The half-life was 2.61 h.

**Q.** And the half-life ([1]; 400 mg/m2, T 1/2, t.i.d. after meal, 2nd dose, 400 mg/m^2, N = 3, mean ± SD)?
**A.** Its half-life is 2.41 ± 1.14 h.

**Q.** And the half-life ([1]; 400 mg/m2, T 1/2, t.i.d. after meal, 84th dose, 400 mg/m^2, N = 2, mean)?
**A.** Its half-life is 2.23 h.

**Q.** And the Tmax ([1]; 400 mg/m2, T max, b.i.d. after meal, 1st dose, 400 mg/m^2, n=6, mean ± SD)?
**A.** The Tmax was 2.67 ± 0.817 h.

**Q.** And the Tmax ([1]; 400 mg/m2, T max, b.i.d. after meal, 3rd dose, 400 mg/m^2, n=6, mean ± SD)?
**A.** Its Tmax is 2.67 ± 0.817 h.

**Q.** What about the Tmax ([1]; 400 mg/m2, T max, b.i.d. after meal, 56th dose, 400 mg/m^2, N = 4, mean ± SD) of the same compound?
**A.** The Tmax was 2.38 ± 0.75 h.

**Q.** And the Tmax ([1]; 400 mg/m2, T max, t.i.d. after meal, 1st dose, 400 mg/m^2, n=6, mean ± SD)?
**A.** The Tmax was 3.42 ± 1.2 h.

**Q.** What about the Tmax ([1]; 400 mg/m2, T max, t.i.d. after meal, 2nd dose, 400 mg/m^2, n=6, mean ± SD) of the same compound?
**A.** Its Tmax is 3 ± 1.79 h.

**Q.** And the Tmax ([1]; 400 mg/m2, T max, t.i.d. after meal, 84th dose, 400 mg/m^2, n=6, mean ± SD)?
**A.** Its Tmax is 2.92 ± 1.2 h.

**Q.** What about the AUC ([1]; 400 mg/m^2 t.i.d., AUC Day 28, Pt 20, Colon ca., t.i.d. 400 mg/m^2 (1,800 mg/day)) of the same compound?
**A.** Its AUC is 46800 ng·h/mL.

**Q.** And the AUC(0-t) [1, 5]?
**A.** Its AUC(0-t) is 103000 ± 45600 ng·h/mL.

**Q.** What about the AUC(0-t) [1, 6] of the same compound?
**A.** The AUC(0-t) was 43200 ± 18700 ng·h/mL.

**Q.** What about the Cmax [1, 5] of the same compound?
**A.** The Cmax was 22500 ± 10000 ng/mL.

**Q.** What about the Cmax ([1]; b.i.d. after meal, 3rd dose, 500 mg/m^2, n=3, mean ± SD) of the same compound?
**A.** The Cmax was 8790 ± 2920 ng/mL.

**Q.** What about the Cmax [1, 6] of the same compound?
**A.** Its Cmax is 7510 ± 3460 ng/mL.

**Q.** And the half-life ([1]; 500 mg/m2, T 1/2, b.i.d. after meal, 1st dose, 500 mg/m^2, n=3, mean ± SD)?
**A.** The half-life was 2.35 ± 0.599 h.

**Q.** What about the half-life ([1]; 500 mg/m2, T 1/2, b.i.d. after meal, 3rd dose, 500 mg/m^2, n=3, mean ± SD) of the same compound?
**A.** Its half-life is 3.33 ± 1.16 h.

**Q.** And the half-life ([1]; 500 mg/m2, T 1/2, b.i.d. after meal, 56th dose, 500 mg/m^2, N = 1)?
**A.** The half-life was 1.82 h.

**Q.** What about the Tmax ([1]; 500 mg/m2, T max, b.i.d. after meal, 1st dose, 500 mg/m^2, n=3, mean ± SD) of the same compound?
**A.** Its Tmax is 4 ± 1.73 h.

**Q.** And the Tmax ([1]; 500 mg/m2, T max, b.i.d. after meal, 3rd dose, 500 mg/m^2, n=3, mean ± SD)?
**A.** Its Tmax is 4.33 ± 1.53 h.

**Q.** What about the Tmax ([1]; 500 mg/m2, T max, b.i.d. after meal, 56th dose, 500 mg/m^2, n=3, mean ± SD) of the same compound?
**A.** Its Tmax is 3.17 ± 1.44 h.

**Q.** And the AUC ([1]; 500 mg/m^2 b.i.d., AUC Day 28, Pt 11, Colon ca., b.i.d. 500 mg/m^2 (1,600 mg/day))?
**A.** Its AUC is 44600 ng·h/mL.

**Q.** What about the “T 1/2” value ([1]; t.i.d. after meal, 84th dose, 200 mg/m^2, N = 5, mean ± SD) of the same compound?
**A.** The value was 4.773 ± 2.221^e h.

**Q.** What about the “AUC0–t” value ([1]; t.i.d. after meal, 84th dose, 200 mg/m^2, n=6, mean ± SD) of the same compound?
**A.** The value was 24.75 ± 13.69 h.

**Q.** What about the “Urinary excretion of TSU-68” value [2] of the same compound?
**A.** Its value is “below 1 % of dose”.

**Q.** And the “Urinary VEGF, median” value (urinary VEGF; day 8, 23 patients)?
**A.** The value was 144 pg/mL.

**Q.** And the “Urinary VEGF, range” value (urinary VEGF; day 8, 23 patients)?
**A.** The value was under 31 to 1210 pg/mL.

**Q.** What about the “Urinary VEGF, median” value (urinary VEGF; day 28, 22 patients) of the same compound?
**A.** The value was 162.5 pg/mL.

**Q.** And the “Urinary VEGF, range” value (urinary VEGF; day 28, 22 patients)?
**A.** Its value is 68 to 730 pg/mL.

**Q.** What about the “t-PA, median” value (t-PA; day 8, 23 patients) of the same compound?
**A.** Its value is 7.2 ng/mL.

**Q.** And the “t-PA, range” value (t-PA; day 8, 23 patients)?
**A.** The value was 3.3 to 14.3 ng/mL.

**Q.** And the “t-PA, median” value (t-PA; day 28, 22 patients)?
**A.** Its value is 6.8 ng/mL.

**Q.** And the “t-PA, range” value (t-PA; day 28, 22 patients)?
**A.** The value was 2.9 to 13.5 ng/mL.

**Q.** And the “Change of PAI-1 at day 28 compared to baseline” value (PAI-1; PD patients (13 pts.), Wilcoxon signed rank-sum test)?
**A.** The value was “significantly increasing”.

**Q.** And the “PAI-1, median” value (PAI-1; day 8, 23 patients)?
**A.** Its value is 28 ng/mL.

**Q.** And the “PAI-1, range” value (PAI-1; day 8, 23 patients)?
**A.** The value was 11 to 92 ng/mL.

**Q.** And the “PAI-1, median” value (PAI-1; day 28, 22 patients)?
**A.** Its value is 31 ng/mL.

**Q.** And the “PAI-1, range” value (PAI-1; day 28, 22 patients)?
**A.** The value was 11 to 120 ng/mL.

**Q.** What about the “VCAM-1, median” value (VCAM-1; day 8, 23 patients) of the same compound?
**A.** The value was 562 ng/mL.

**Q.** And the “VCAM-1, range” value (VCAM-1; day 8, 23 patients)?
**A.** Its value is 303–1,140 ng/ml.

**Q.** And the “VCAM-1, median” value (VCAM-1; day 28, 22 patients)?
**A.** The value was 545.5 ng/mL.

**Q.** And the “VCAM-1, range” value (VCAM-1; day 28, 22 patients)?
**A.** Its value is 355 to 988 ng/mL.

**Q.** What about the “Effect on liver cytochrome P450, CYP1A1/2 involved in its own metabolism” value [3] of the same compound?
**A.** The value was “induction”.

**Q.** What about the Recommended dosage [4] of the same compound?
**A.** The Recommended dosage was at most 800 mg/m^2.

— PMC3082038 (Cancer Chemotherapy and Pharmacology, 2010)
